Assay results as given in ChEMBL document CHEMBL1135528, “Monocyclic human tachykinin NK-2 receptor antagonists as evolution of a potent bicyclic antagonist: QSAR and site-directed mutagenesis studies” (J Med Chem, 2002).
Numbering of substitutions follows the chain as printed. Activity calls are given as the source filed them. No cut-off for these calls is given here. Where a SMILES comes first, the peptide text is derived from it. Bridges are numbered along the chain shown (N, C = ends). [ ]: non-standard residue; d: D form. The star is where a group is joined. NH(β-GlcNAc) = CC(=O)N[C@@H]1[C@@H](O)[C@H](O)[C@@H](CO)O[C@H]1N*; Dap = NC[C@H](N)C(=O)O

How the values were obtained:
[1] = tested on: T1, Substance-K receptor (Homo sapiens), P21452 [C167A]; experiment: Binding affinity against C167A human neurokinin-2 receptor (hNK-2R) using [3H]nepadutant as a radioligand; UB is Undetectable Binding
T1 sequence (whole entry): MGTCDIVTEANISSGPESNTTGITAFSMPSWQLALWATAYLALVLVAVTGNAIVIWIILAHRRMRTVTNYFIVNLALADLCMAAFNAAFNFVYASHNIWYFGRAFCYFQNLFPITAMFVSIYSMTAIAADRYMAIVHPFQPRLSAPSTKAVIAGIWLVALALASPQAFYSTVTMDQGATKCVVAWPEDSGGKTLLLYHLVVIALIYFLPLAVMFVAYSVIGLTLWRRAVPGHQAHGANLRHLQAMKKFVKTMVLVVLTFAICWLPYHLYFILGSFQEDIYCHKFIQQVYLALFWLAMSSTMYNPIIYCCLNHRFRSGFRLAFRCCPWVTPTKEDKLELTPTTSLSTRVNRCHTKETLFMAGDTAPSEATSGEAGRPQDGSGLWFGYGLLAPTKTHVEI
Method in brief: (§1)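 Membranes from cells stably transfected with wild-type or mutant hNK-2R, incubated with [3H]nepadutant for 60 min at 20 °C in 50 mM Tris-HCl pH 7.4 containing peptidase inhibitors, 150 mM NaCl, 5 mM MnCl2 and 1 g/L BSA. Competitors ranged 0.3 pM–10 μM. Nonspecific binding was defined with 1 mM unlabeled ligand. Bound label was collected by filtration and counted. Means from ≥3 duplicate experiments.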

[2] = tested on: Substance-K receptor (Homo sapiens), P21452 [F168A]; experiment: Binding affinity against F168A human neurokinin-2 receptor (hNK-2R) using [3H]-nepadutant as a radioligand; method in brief: as §1
[3] = tested on: Substance-K receptor (Homo sapiens), P21452 [S164A]; experiment: Binding affinity against S164A human neurokinin-2 receptor (hNK-2R) using [3H]nepadutant as a radioligand; method in brief: as §1
[4] = target: T2, Substance-K receptor (Homo sapiens) (UniProt P21452); experiment: Binding affinity against wild-type human Wild-type tachykinin receptor 2 (hNK-2R) using [3H]-SR-48,968 as a radioligand
T2 sequence (whole entry): T1 sequence (whole entry) with A167C
Method in brief: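 Radioligand [3H]SR48968 was incubated for 30 min at 20 °C with membranes from stably transfected wild-type or mutant hNK-2R cells, in Tris-HCl 50 mM pH 7.4 buffer with protease inhibitors, NaCl, MnCl2 and BSA. Test ligands ranged 0.3 pM–10 μM, with nonspecific binding in 1 mM unlabeled ligand. Filtration through PEI-soaked filters was followed by scintillation counting. pKi was derived by curve fitting, duplicate determinations.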

[5] = tested on: T3, Substance-K receptor (Homo sapiens), P21452 [W263A]; experiment: Binding affinity against W263A human neurokinin-2 receptor (hNK-2R) using [3H]nepadutant as a radioligand; UB is Undetectable Binding; method in brief: as §1
T3 sequence (whole entry): T1 sequence (whole entry) with A167C, W263A

[6] = tested on: Substance-K receptor (Homo sapiens), P21452 [Y107A]; experiment: Binding affinity against Y107A human neurokinin-2 receptor (hNK-2R) using [3H]nepadutant as a radioligand; method in brief: as §1
[7] = tested on: T4, Substance-K receptor (Homo sapiens), P21452 [Y266F]; experiment: Binding affinity against Y266F human neurokinin-2 receptor (hNK-2R) using [3H]nepadutant as a radioligand; UB is Undetectable Binding; method in brief: as §1
T4 sequence (whole entry): T1 sequence (whole entry) with A167C, Y266F

[8] = tested on: Substance-K receptor (Homo sapiens), P21452 [Y269A]; experiment: Binding affinity against Y269A human neurokinin-2 receptor (hNK-2R) using [3H]nepadutant as a radioligand; method in brief: as §1
[9] = tested on: Substance-K receptor (Homo sapiens), P21452 [Y289T]; experiment: Binding affinity against Y289T human neurokinin-2 receptor (hNK-2R) using [3H]nepadutant as a radioligand; method in brief: as §1
[10] = tested on: T5, Substance-K receptor (Homo sapiens), P21452 [S170A]
T5 sequence (whole entry): T1 sequence (whole entry) with A167C, S170A

Sequence of Substance-K receptor (Homo sapiens), P21452 [Y107A] (P21452 whole entry Y107A): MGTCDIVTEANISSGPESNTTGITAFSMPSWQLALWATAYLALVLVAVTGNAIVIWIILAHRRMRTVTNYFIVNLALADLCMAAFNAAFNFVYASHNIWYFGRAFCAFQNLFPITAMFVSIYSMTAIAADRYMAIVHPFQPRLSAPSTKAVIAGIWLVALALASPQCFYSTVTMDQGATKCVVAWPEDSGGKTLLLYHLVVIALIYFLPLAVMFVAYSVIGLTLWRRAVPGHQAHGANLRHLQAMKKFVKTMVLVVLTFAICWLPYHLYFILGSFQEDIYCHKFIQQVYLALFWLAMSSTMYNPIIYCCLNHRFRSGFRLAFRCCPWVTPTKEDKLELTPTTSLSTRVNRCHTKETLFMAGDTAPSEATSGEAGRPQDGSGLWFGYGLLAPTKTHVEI
Sequence of Substance-K receptor (Homo sapiens), P21452 [Y289T] (P21452 whole entry Y289T): as the sequence (P21452 whole entry Y107A) above, with A107Y, Y289T counted along it
Sequence of Substance-K receptor (Homo sapiens), P21452 [Y269A] (P21452 whole entry Y269A): as the sequence (P21452 whole entry Y107A) above, with A107Y, Y269A counted along it
Sequence of Substance-K receptor (Homo sapiens), P21452 [F168A] (P21452 whole entry F168A): as the sequence (P21452 whole entry Y107A) above, with A107Y, F168A counted along it
Sequence of Substance-K receptor (Homo sapiens), P21452 [S164A] (P21452 whole entry S164A): as the sequence (P21452 whole entry Y107A) above, with A107Y, S164A counted along it

In the case of `CC(=O)N[C@@H]1[C@@H](O)[C@H](O)[C@@H](CO)O[C@H]1NC(=O)C[C@@H]1NC(=O)[C@H](CC(C)C)NC(=O)[C@@H]2CNC(=O)C[C@H](NC1=O)C(=O)N[C@@H](Cc1c[nH]c3ccccc13)C(=O)N[C@@H](Cc1ccccc1)C(=O)N2` (cyclo(D(NH(β-GlcNAc))DWF[Dap]L); lactam 2-5), the UB [1] is reported as “inactive”, the KD/Ki [2] is reported as 4.1 nM and the KD/Ki [3] is reported as 2.6 nM. For the same compound, the KD/Ki [4] was 9.1 nM, the UB [5] was “inactive” and the KD/Ki [6] was 0.75 nM. For the same compound, the UB [7] was “inactive”, the KD/Ki [8] was 19 nM and the KD/Ki [9] was 11.2 nM. The KD/Ki [10] was 1.9 nM.
